# An excerpt weighted towards active compounds, which were near 1.9% of everything screened.
# M4 PAM: positive allosteric modulators of human muscarinic M4 receptor | AID 624126 | activation, % at 3 µM | CHO-K1 hM4/Gqi5, Fluo-8 calcium fluorescence, ACh EC20; 0% = ACh EC20, 100% = maximal ACh | hit rate 0.4% among 360,000;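 active = activation above its plate's cutoff, the mean activation of sample wells plus 3 SD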
# Target sequence (P08173 whole entry, looked up): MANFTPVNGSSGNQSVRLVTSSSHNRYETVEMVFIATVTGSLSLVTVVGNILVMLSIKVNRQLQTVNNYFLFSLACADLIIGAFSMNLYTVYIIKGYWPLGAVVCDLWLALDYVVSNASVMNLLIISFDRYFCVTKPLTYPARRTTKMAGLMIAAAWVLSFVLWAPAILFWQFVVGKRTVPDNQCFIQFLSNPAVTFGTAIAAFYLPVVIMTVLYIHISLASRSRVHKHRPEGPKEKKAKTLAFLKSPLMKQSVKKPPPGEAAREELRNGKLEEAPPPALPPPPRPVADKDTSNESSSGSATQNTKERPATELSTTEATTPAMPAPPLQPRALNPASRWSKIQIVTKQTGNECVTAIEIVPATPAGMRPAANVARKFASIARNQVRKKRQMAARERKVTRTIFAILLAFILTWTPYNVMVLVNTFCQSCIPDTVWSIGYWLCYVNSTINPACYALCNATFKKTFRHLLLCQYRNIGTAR
# M4 antag: blocks acetylcholine activation of human M4 receptor. inhibition, % at 3 µM. CHO-hM4 cells, ACh EC80, Fluo-8 calcium fluorescence. P08173. AID 624125. hit rate 0.73% among 360,000;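 active = inhibition above its plate's cutoff, the mean inhibition of sample wells plus 3 SD, cut at about 27% in these data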;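 note: 0% = acetylcholine EC80 with DMSO and 100% = DMSO without agonist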
# CHRM5 agonist: agonists of human muscarinic M5 receptor (CHRM5) | CHO-K1 hM5 cells, Fluo-8 calcium fluorescence; 0% DMSO wells, 100% maximal acetylcholine response | activation, % at 3 µM | hit rate 0.19% among 360,000 | AID 624037;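 active = activation above the run's mean over test compounds plus 3 SD, cut at about 23% in these data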;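 note: signal is peak over basal fluorescence ratio across the kinetic read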
# CHRM5 antagonist: antagonists of human muscarinic M5 receptor (CHRM5); hit rate 0.59% among 360,000; inhibition, % at 3 µM; P08912; CHO-hM5 cells, Fluo-8 calcium fluorescence, ACh EC80;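 active = inhibition above a per-plate cutoff, the mean of that plate's test compounds plus 3 SD, cut at about 27% in these data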;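 note: 0% = acetylcholine EC80 with DMSO and 100% = DMSO without agonist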
# M4 ag: agonists of human muscarinic M4 receptor (CHRM4). P08173. CHO-K1 hM4/Gqi5, Fluo-8 calcium fluorescence; vehicle 0%, full acetylcholine response 100%. activation, % at 3 µM. hit rate 0.14% among 360,000;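 active = activation above the run mean over all test wells plus 3 SD, cut at about 32% in these data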;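 note: peak over basal fluorescence ratio per well then scaled between controls; 0% = DMSO wells and 100% = acetylcholine at EC100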
# CHRM5 PAM: positive allosteric modulators of human muscarinic M5 receptor; CHO-K1 hM5, Fluo-8 calcium, ACh EC20 PAM; 0% = ACh EC20, 100% = ACh EC100; activation, % at 3 µM; hit rate 0.3% among 360,000;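 active = activation above the run cutoff, the mean activation of all test compounds plus 3 SD, cut at about 18% in these data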
#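 Replicates: One well per compound, no replicates | System: Human M5 receptor in CHO-K1 cells | Benchmarks: Low control EC20 acetylcholine (0%), high control EC100 acetylcholine (100%) | Probe or stimulus: Acetylcholine, EC20 level | Times: Fluo-8 loading 80 min at 37 °C plus 30 min room temperature | Signal: Intracellular calcium via Fluo-8 fluorescence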
# An asterisk follows results filed as active.
SMILES,M4 PAM,M4 antag,CHRM5 agonist,CHRM5 antagonist,M4 ag,CHRM5 PAM
CN(C)c1ccc(NC2=C(Cl)C(=O)c3ccccc3C2=O)cc1,-14.0,36.5*,-11.5,34.4*,-1.7,-16.9
Cc1ccccc1C(=O)Nc1ccc(C(=O)N/N=C/c2ccc(O)c(Br)c2)cc1,-10.9,12.7,0.7,12.9,8.2,-15.3
N=C1/C(=C/c2cccn2Cc2ccc(F)cc2)C(=O)N=C2SC=CN12,-3.0,-9.1,-5.2,6.3,7.2,-0.8
Cc1nnc2ccc(Oc3ccc(-c4ccccc4)cc3)nn12,-18.7,17.6,1.3,33.7*,10.0,-14.6
COC(=O)C=CSC(=S)C1CCCC1=N (stereo not drawn),0.4,-1.6,-2.5,9.7,1.1,1.1
CC(C)C[C@@H](CO)N1CCN(Cc2ccc([N+](=O)[O-])cc2)CCC1=O,-1.1,-8.6,5.6,3.0,0.4,-1.8
CCC1=NN2C(=N)/C(=C/c3cc(C)n(Cc4ccccc4)c3C)C(=O)N=C2S1,-41.8,4.1,23.9*,2.6,52.9*,-26.4
Oc1nc(-c2ccc(Cl)cc2)n2ccncc12,-0.3,-5.2,-3.9,11.4,0.9,-1.4
Cn1c(SCc2c(Cl)cccc2Cl)nnc1-c1ccc2nonc2c1,26.3*,24.1,-11.2,2.9,11.2,-0.2
CC(C)(C)c1ccc(S(=O)(=O)N2C=CC(C(F)(F)F)=NCC2)cc1,4.1,-3.4,0.1,-9.7,3.2,-3.6
O=[N+]([O-])c1cc(C(F)(F)F)ccc1SCC(O)CO (stereo not drawn),13.8,-13.2,8.8,16.6,2.3,26.2*
O=C(COC(=O)c1cc(S(=O)(=O)N2CCCC2)ccc1O)Nc1ccc(S(=O)(=O)N2CCOCC2)cc1,37.2*,15.1,-3.9,9.4,3.7,3.9
CC[n+]1c(C)sc2c(C)cc(C)cc21,-3.4,4.3,13.6,-6.4,-0.9,26.8*
COc1ccccc1CNC(=O)C1=CCN(S(=O)(=O)c2ccc(C)cc2)CC1,4.8,24.0,0.9,-0.7,1.7,19.2*
OCC1(Cc2ccccc2)CCN(CCCC2CCCC2)CC1,-55.5,49.1*,-16.9,7.4,7.9,-17.4
O=C(CCSc1nnc(-c2ccncc2)o1)Nc1ccccc1,5.6,-9.9,-0.3,-6.6,2.0,2.5
CN(C)c1cc[n+](Cc2c(Cl)cccc2Cl)cc1,-34.4,60.6*,-6.1,55.0*,0.8,-20.2
COc1ccc(-n2c(C)nnc2SCC(=O)Nc2ccccc2F)cc1,-3.8,1.5,-1.0,4.2,1.1,-3.3
CC(=O)NCCC(=O)NCc1ccc(F)cc1,22.0*,0.5,1.3,-11.8,1.1,-9.0
O=C(CCCC1=NS(=O)(=O)c2ccccc2N1)N1CCN(c2ccccc2)CC1,3.1,-14.6,-4.0,0.3,4.8,-7.4
O=[N+]([O-])c1cccc(/C=N/Nc2nc(NCc3ccccc3)nc(N3CCOCC3)n2)c1O,-10.6,-0.8,10.6,13.8,46.2*,-2.8
COCCCN1CCN(C2Cc3ccccc3Sc3ccc(Cl)cc32)CC1 (stereo not drawn),-32.9,6.5,0.9,30.5*,15.0,-18.2
O=C(c1ccc(-c2cc(Cl)ccc2Cl)o1)N1CCOCC1,10.1,-0.7,2.5,-8.7,0.6,19.2*
CS(=O)(=O)N(CC(=O)Nc1ccccc1C(=O)NCCc1ccccc1)c1ccc2c(c1)OCCO2,-14.1,41.3*,3.7,-3.1,0.7,-8.5
COCCNc1nc(NCc2cccs2)nc2ccsc12,-16.5,91.7*,95.7*,81.1*,158.7*,-21.2
Cc1cc(C)c(C#N)c(SCc2ccccc2[N+](=O)[O-])n1,0.7,3.9,-5.2,9.2,-1.1,-5.9

# Source: PubChem BioAssay (The Scripps Research Institute Molecular Screening Center)
